Shown are actives, neighbours in structure and some others; about 3.5% of the full set was active somewhere.
PGC1a acetyl inh – inhibitors of PGC1a acetylation signal, primary screen, cell-based, U2OS, AlphaScreen, inhibitor mode. AlphaScreen anti-acetyl-lysine; with virally co-expressed GCN5 acetyltransferase. inhibition, % at 15.6 µM. 350,000 tested, 0.17% active;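 active means every replicate shows inhibition of at least 40%; inconclusive means mean inhibition at least 40% but some replicate below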;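 further: 0% = neutral control wells and 100% = positive control wells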
Env fusion inh – inhibitors of HIV-1 Env-driven cell-cell fusion, primary screen, HeLa-JRFL effector, CEM21 target cells, luciferase; inhibition, % at 12.3 µM; 360,000 tested, 1.1% active;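 active means mean replicate inhibition score of at least 50 and every replicate individually at or above 50; inconclusive means only one of the two criteria met; inactive means mean below 50 and not all replicates reaching 50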;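 further: 0% = plate neutral controls and 100% = maraviroc near 300 nM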
Ecoli rRNA inh – reduced GFP signal of wild-type E. coli, primary screen, bacterial rRNA inhibitor project, GFP/RFP fluorescence, OD600, single point. E. coli WT GFP vs humanized-ribosome RFP mutants, 24 h; hits give low values; DMSO median 0, no signal -100. GFP signal change (wild-type ribosome), % (no concentration beside the values). 350,000 tested, 1.6% active. AID 720706, 2013;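 active means significant combined selectivity score with lowered wild-type GFP, culture density cut under 30%, mutant RFP and density less affected; inactive means any of these conditions unmet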
FN deposition inh – inhibitors of fibronectin matrix deposition, primary screen, AH1F cells, Alexa488-fibronectin fluorescence, plate reader | inhibition, % at 12.6 µM | AID 743247, 2014 | 350,000 tested, 0.086% active | AH1F fibroblasts, overnight;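 active means mean inhibition across replicates of 30% or more, regardless of how many single replicates reach that level; inconclusive means mean under 30% yet at least half of replicates reach 30%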;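 further: positive control wells lacked labelled fibronectin entirely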
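material = AH1F fibroblast monolayer depositing Alexa488-labelled fibronectin into matrix | amount = 10000 AH1F cells/well | buffer or medium = DMEM plus 2% serum, read in PBS | incubation = 1 h cell adhesion before compound, then overnight fibronectin incubation | detection = fluorescence at 485 nm excitation, 525 nm emission | evaluation = percent inhibition as loss of matrix-bound fibronectin fluorescence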
DENV2 CPE rescue – inhibitors of DENV2 cytopathic effect, primary screen, cell-based, plate reader, single concentration; DENV2-infected cells, cytopathic effect rescue; CPE inhibition, % at 9.99 µM; 350,000 tested, 1.7% active; in the data active means CPE inhibition above about 20%, passing the limit was not always enough; inconclusive means no clear call, values can overlap the other calls; tested in BHK-21 cells;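 further: 0% = median of neutral control wells and 100% = median of positive control wells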
PglD DTNB – C. jejuni PglD acetyltransferase inhibitors, primary screen, biochemical, DTNB colorimetric, single point | inhibition, % at 12.5 µM | 360,000 tested, 0.098% active | AID 602405, 2012 | purified PglD enzyme, DTNB colorimetric CoA detection; in the data active means inhibition above about 16%, passing the limit was not always enough; inconclusive means no clear call, values can overlap the other calls
* = called active by the depositor; ? = inconclusive; / = no result shown; [ ] = dose if it differs, or a comment.

SMILES | PGC1a acetyl inh | Env fusion inh | Ecoli rRNA inh | FN deposition inh | DENV2 CPE rescue | PglD DTNB
CC1=CC(=C2C(=O)NC(=S)NC2=O)C=C(C(F)(F)F)N1Cc1ccccc1 | 87.5* | -133.8 | 8.4 | 14.8 | 2.4 | /
Cc1ccccc1-n1c(/C=C/c2ccccn2)nc2ccccc2c1=O | 22.3 | 10.9 | 4.3 | 7.0 | -5.5 | 3.6
CS(=O)(=O)N1C[C@@H]2N[C@H](C1)C2c1ccccc1 (stereo partly drawn) | / | / | 0.3 | -3.7 | / | /
CN1CCC(N(C)c2nc(-c3ccc([N+](=O)[O-])cc3)nc3ccccc23)CC1 | -34.9 | / | / | / | / | /
CC1=NN(c2ccccc2)C(=O)/C1=C/c1c(O)[nH]c(=O)[nH]c1=O | 49.1* | -4.8 | 15.6 | -4.9 | 5.8 | -2.7
CC12CCC3C(CCC4(O)CC(O)CCC34C=NO)C1(O)CCC2C1=COC(=O)C1 (stereo not drawn) | 34.0 | 105.1* | / | 10.5 | -9.6 | /
CN1C2CCC1/C(=C/c1ccccn1)C(=O)/C2=C\c1ccccn1 | 77.7* | 60.2* | -21.3 | 28.8 | -37.8 | 1.9
CCCCN=C[C@]12CCC(O)CC1(O)CCC1[C@@H]2CC[C@]2(C)[C@H](C3C=CC(=O)O3)CCC12O (stereo partly drawn) | / | 81.8* | -0.4 | -13.8 | 0.0 | -2.8
COc1ccc(C[C@H]2NC[C@H](O)[C@H]2OC(C)=O)cc1 | 89.8* | -0.3 | / | 17.6 | -11.7 | 0.1
CCC(C)OC(=O)c1c(N)n(Cc2cccs2)c2nc3ccccc3nc12 (stereo not drawn) | -0.3 | 61.2* | / | / | / | -2.9
CCCNC(=O)N1[C@@H]2Cn3c(ccc(-c4cccc(C(=O)N(C)C)c4)c3=O)[C@H]1[C@@H](C(=O)O)[C@@H]2CO | 5.7 | / | 2.4 | / | -3.1 | /
Oc1cccc2nc3ccccc3nc12 | 6.7 | / | / | / | 110.9* | -0.7
CC=Cc1ccc2n(c1=O)C[C@@H]1[C@@H](CO)[C@H](C(=O)OC)[C@H]2N1CC1CCCC1 (mixture of isomers) | -0.5 | / | -1.5 | / | -1.8 | /
Nc1c(C(=O)OCc2ccccc2)c2nc3ccccc3nc2n1Cc1cccs1 | / | 8.9 | / | 10.9 | / | 2.8
CCn1c(C)c(C(=O)O)c2cc(OC)ccc21 | 0.3 | / | / | / | / | 0.5
C=CCN1C(=S)N[C@@H]2c3ccccc3O[C@@]1(C)[C@@H]2C(=O)OCC | 3.4 | 6.0[16.7 µM] | / | / | -6.9 | -0.7
C[C@H]1O[C@@H](OC2CC[C@]3(C=O)[C@H]4CC[C@]5(C)[C@@H](C6=CC(=O)OC6)CC[C@]5(O)[C@@H]4CC[C@]3(O)C2)CC2OC(C)(C)OC21 (stereo partly drawn) | / | 81.5* | 4.3 | 17.5 | -0.7 | /
CCC(C)c1cnc(CC(C)C)c(=O)n1O (stereo not drawn) | 6.3 | / | 0.2 | / | 59.5* | -5.4
CN(C)CC#Cc1ccc([C@@H]2[C@H](CO)N3CCCCN(C(=O)Cc4ccccn4)C[C@@H]23)cc1 | 9.8 | / | 3.2 | -4.2 | 15.6 | -2.6
C[C@]12CCC3C(CCC4=CC(O)CC[C@@]43/C=N/O)C1(O)CCC2C1=CC(=O)OC1 (stereo partly drawn) | / | 93.0* | 0.8 | -8.4 | 7.4 | /
O=C1CN=C(c2ccccc2)c2ccccc2N1Cc1ccc(C(F)(F)F)cc1 | -7.1 | 76.1* | / | -4.3 | / | -0.3
CCOC(=O)c1c(C)n(C(C)C)c2ccc(OC)cc12 | -6.3 | 0.0 | -28.5* | 1.9 | -4.6 | 3.5
Cc1ccccc1O | 10.9 | / | / | / | -21.2 | 0.5
N#Cc1cccc(-c2ccc([C@H]3[C@@H](CO)N4CCCCN(C(=O)Cc5ccncc5)C[C@@H]34)cc2)c1 | 4.3 | / | -0.7 | / | -9.7 | -1.5
COc1cc(CNCCc2c[nH]c3ccccc23)cc(OC)c1OC | / | -7.8 | 11.8 | -0.5 | -17.7 | -0.4
SMILES | PGC1a acetyl inh | Env fusion inh | Ecoli rRNA inh | FN deposition inh | DENV2 CPE rescue | PglD DTNB
CC1CC(C)CC(C)C(O)C(C#N)=CC=CCC(C2CCCC2C(=O)O)OC(=O)CC(O)C(C)C1 (stereo not drawn) | ? | 71.0* | -49.5 | 5.4 | -28.7 | /
CS(=O)(=O)N1C[C@@H]2C(c3ccccc3)[C@H](C1)N2CC1CC1 (stereo partly drawn) | / | / | 0.2 | -14.7 | / | /
S=C(NCCc1ccccc1)N1Cc2cc(N3CCCCC3)ccc2-n2nncc2C1 | -5.8 | 75.1* | 21.3 | 13.1 | 0.7 | 0.1
CC12CC[C@H]3[C@@H](CCC4(O)C[C@H](O)CCC34/C=N/NC(=O)c3ccccc3Cl)C1(O)CCC2C1=CC(=O)OC1 (stereo partly drawn) | -6.1 | -17.3 | -1.8 | 1.1 | -6.9 | /
S=C(NCCc1ccccc1)N1Cc2cc(-c3ccccc3)ccc2-n2nncc2C1 | -22.1 | 15.5 | 1.8 | 17.9 | 4.8 | 2.7
O=C(Cc1ccccc1)N1C[C@@H]2[C@H](c3ccccc31)[C@H](CO)N2Cc1ccccc1 | -10.4 | / | -11.8 | / | ? | -0.1
CC1=NN(c2ccccc2)C(=O)/C1=C/c1c(O)[nH]c(=S)[nH]c1=O | -1.2 | / | / | / | / | /
CCc1ccc(CNCCc2c[nH]c3ccccc23)cc1 | 16.3 | 78.3* | -11.2 | 2.7 | 0.4 | -2.8
CC12CCC3C(CCC4(O)CC(O)CCC34C=O)C1(O)CCC2C1=CC(=O)OC1 (stereo not drawn) | / | -0.9 | 10.8 | 19.5 | ? | /
C[C@]12C=CC(=O)C=C1C=C[C@@H]1C2CC[C@]2(C)C(=O)CCC12 (stereo partly drawn) | 4.9 | -26.3 | -27.5* | 4.1 | -8.5 | 5.1
CN(CC1COc2ccccc2O1)c1nc(-c2cccnc2)nc2ccccc12 (stereo not drawn) | 12.2 | 64.6* | / | / | / | 11.5
C[C@]12CCC3[C@@H](CCC4=CC(=O)CC[C@@]43CO)C1CCC2=O (stereo partly drawn) | -3.7 | 2.8 | 13.3 | 15.5 | -3.5 | 8.8
CC(=O)N1[C@@H]2Cn3c(ccc(-c4cccc(C(=O)N(C)C)c4)c3=O)[C@H]1[C@@H](C(=O)O)[C@@H]2CO | / | / | 2.8 | / | / | /
C/C=C/c1ccc2c(c1)OCO2 | -7.1 | / | 8.2 | / | 20.1* | -0.4
COc1cc(CNCCc2c[nH]c3ccccc23)cc(OC)c1 | 3.5 | 61.0* | 1.5 | -0.7 | -5.3 | -2.2
C[C@]12CC[C@H]3[C@@H](CC[C@]4(O)C[C@@H](O)CC[C@]34C=O)[C@@]1(O)CC[C@@H]2C1=CC(=O)OC1 | 96.4* | -38.9 | / | 3.7 | 6.1 | -5.0
CS(=O)(=O)N1CC2NC(C1)C2c1ccc(Br)cc1 (stereo not drawn) | / | / | -2.9 | -13.4 | / | /
N#Cc1cccc(-c2ccc([C@H]3[C@@H](CO)N4CCCCN(C(=O)Cc5ccccc5)C[C@@H]34)cc2)c1 | -1.0 | / | -20.5 | / | 6.9 | -0.9

Screening data (PubChem BioAssay)
